Data taken from ChEMBL document CHEMBL2010740, “Synthesis and evaluation of 2-amido-3-carboxamide thiophene CB₂ receptor agonists for pain management” (Bioorg Med Chem Lett, 2012).

Columns and labels:
Type in all cases: cell-based
Cannabinoid receptor 2 [1] = target: T1, Cannabinoid receptor 2 (Rattus norvegicus, UniProt Q9QZN9); test: Displacement of [3H]CP-55940 from rat recombinant CB2 receptor expressed in HEK293 cells after 90 mins
T1 sequence (Q9QZN9 whole entry): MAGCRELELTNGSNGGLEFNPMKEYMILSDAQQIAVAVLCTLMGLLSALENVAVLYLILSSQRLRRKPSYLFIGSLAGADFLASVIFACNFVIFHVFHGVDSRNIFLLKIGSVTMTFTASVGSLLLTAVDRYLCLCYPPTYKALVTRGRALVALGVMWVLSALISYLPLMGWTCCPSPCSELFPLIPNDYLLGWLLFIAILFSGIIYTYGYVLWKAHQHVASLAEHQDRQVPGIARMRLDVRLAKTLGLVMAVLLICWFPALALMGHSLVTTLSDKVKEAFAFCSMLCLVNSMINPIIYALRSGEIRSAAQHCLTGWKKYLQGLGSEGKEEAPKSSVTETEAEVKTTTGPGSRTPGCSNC
In short: (§1)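 Competitive binding: [³H]CP-55,940 displaced from membranes of HEK 293 cells stably transfected with human or rat CB₂, or CHO cells stably transfected with human or rat CB₁. Reported as pKi. Determinations >2 (duplicate of duplicate).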

Cannabinoid receptor 2 [2] = target: Cannabinoid receptor 2 (Homo sapiens, UniProt P34972); test: Displacement of [3H]CP-55940 from human recombinant CB2 receptor expressed in HEK293 cells after 90 mins; in short: as §1
Chain of Cannabinoid receptor 2 (Homo sapiens, UniProt P34972) (P34972 whole entry): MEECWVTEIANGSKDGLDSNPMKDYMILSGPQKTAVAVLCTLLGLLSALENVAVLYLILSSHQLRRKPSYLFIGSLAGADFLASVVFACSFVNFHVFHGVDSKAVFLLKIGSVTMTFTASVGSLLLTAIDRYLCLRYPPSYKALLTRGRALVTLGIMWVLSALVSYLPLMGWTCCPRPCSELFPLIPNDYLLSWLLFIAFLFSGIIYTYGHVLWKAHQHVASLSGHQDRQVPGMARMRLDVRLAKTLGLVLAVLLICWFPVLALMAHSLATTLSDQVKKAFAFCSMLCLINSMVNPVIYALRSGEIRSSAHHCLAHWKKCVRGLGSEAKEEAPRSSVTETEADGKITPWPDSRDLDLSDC

Cannabinoid receptor 1 = Cannabinoid receptor 1 (Homo sapiens, UniProt P21554); test: Displacement of [3H]CP-55940 from human recombinant CB1 receptor expressed in CHO cells after 90 mins; in short: as §1
Chain of Cannabinoid receptor 1 (P21554 whole entry): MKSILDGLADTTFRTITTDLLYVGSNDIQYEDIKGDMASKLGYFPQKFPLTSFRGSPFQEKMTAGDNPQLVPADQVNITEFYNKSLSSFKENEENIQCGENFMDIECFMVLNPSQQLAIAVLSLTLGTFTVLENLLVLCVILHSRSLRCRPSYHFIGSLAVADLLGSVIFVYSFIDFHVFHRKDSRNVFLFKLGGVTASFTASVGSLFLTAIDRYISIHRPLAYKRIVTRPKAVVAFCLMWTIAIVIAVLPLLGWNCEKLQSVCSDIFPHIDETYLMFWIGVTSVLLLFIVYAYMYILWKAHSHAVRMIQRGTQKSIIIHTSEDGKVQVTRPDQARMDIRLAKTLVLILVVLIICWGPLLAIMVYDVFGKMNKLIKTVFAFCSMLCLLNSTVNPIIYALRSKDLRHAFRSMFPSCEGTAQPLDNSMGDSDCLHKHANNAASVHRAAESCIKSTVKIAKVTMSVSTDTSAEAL

Structure (SMILES): COCCNC(=O)c1c(NC(=O)C23CC4CC(CC2C4)C3)sc2c1CCOC2
- Ki (Cannabinoid receptor 2 [1]): 263 nM
- Ki (Cannabinoid receptor 2 [2]): 120 nM
- Ki (Cannabinoid receptor 1): > 10000 nM
